Reference: ChEMBL document CHEMBL3228033, “Cyclic amidine inhibitors of indolamine N-methyltransferase” (J Med Chem, 1979)

system: Oryctolagus cuniculus; assay: In vivo inhibition of New Zealand white rabbit lung INMT at 0.5 %, po in drinking water for 5 days; assay type: functional
How it was run: (§1)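 Male NZW rabbits, three per group, received compound in drinking water (pH 7) throughout, with water for controls. Afterwards decapitated and bled out. Crude lung INMT (54 000g supernatant) assayed by the standard in vitro [14C]SAM/NMT method. Activity taken as cpm/mg protein after 1 h at 37 °C, read in the toluene-isoamyl alcohol phase. Means ± SEM.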

Compound	inhibition (INH) [%]
C1CN2CCSCC2=N1.O=C(O)/C=C/C(=O)O	75

system: Oryctolagus cuniculus; assay: In vivo inhibition of New Zealand white rabbit INMT-mediated [14C]NMT to [14C]DMT conversion in lung at 0.5 %, po in drinking water for 5 days; assay type: functional
How it was run: (§2)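 Male NZW rabbits (400-500 g), three per group, given 0.5% (v/v) in drinking water for 5 days; controls water. Day 5: pheniprazine 5 mg/kg iv, then 6 h later 25 µCi (0.5 mg) [14C]NMT iv. After 5 min, decapitation; lung and brain frozen in liquid nitrogen. [14C]DMT counted as cpm/g tissue. Values are means of three animals, with Student's t test.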

Compound	inhibition (INH) [%]
C1CN2CCSCC2=N1.O=C(O)/C=C/C(=O)O	64

system: Oryctolagus cuniculus; assay: In vivo inhibition of New Zealand white rabbit lung INMT at 0.02 %, po in drinking water for 12 days; assay type: functional; how it was run: as §1

Compound	inhibition (INH) [%]
CN1CCSC1=N.I	76

target: Indolethylamine N-methyltransferase (Homo sapiens, UniProt O95050); assay: Inhibition of human lung INMT using N-methyltryptamine as substrate after 90 mins by liquid scintillation counting in presence of S-methyl-[14C]adenosylmethionine
Sequence (O95050 whole entry): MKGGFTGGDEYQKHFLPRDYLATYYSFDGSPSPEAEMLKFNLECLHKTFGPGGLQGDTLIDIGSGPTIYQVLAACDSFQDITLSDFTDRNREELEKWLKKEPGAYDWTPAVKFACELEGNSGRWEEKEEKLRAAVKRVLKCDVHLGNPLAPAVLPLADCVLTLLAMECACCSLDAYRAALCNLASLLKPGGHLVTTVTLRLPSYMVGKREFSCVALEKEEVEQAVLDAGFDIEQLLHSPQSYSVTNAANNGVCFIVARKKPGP

IC50 [µM]	Compound
852	C1CCN2CCCC2=NC1
> 86.6	Cn1cc(C(F)(F)F)sc1=N

Compound	IC50 [µM]
C1CCC2=NCCCN2CC1	25.7

system: Oryctolagus cuniculus; assay: In vivo inhibition of New Zealand white rabbit INMT-mediated [14C]NMT to [14C]DMT conversion in brain at 0.5 %, po in drinking water for 5 days; assay type: functional; how it was run: as §2

Compound	inhibition (INH) [%]
C1CN2CCSCC2=N1.O=C(O)/C=C/C(=O)O	57

target: Indolethylamine N-methyltransferase (Oryctolagus cuniculus, UniProt O97972); assay: Inhibition of New Zealand white rabbit lung INMT using N-methyltryptamine as substrate after 60 to 90 mins by liquid scintillation counting in presence of S-methyl-[14C]adenosylmethionine
How it was run: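 Enzyme from male rabbit lung: homogenate in 0.15 M KCl with 10^-4 M DTT and EDTA, 50 000 g supernatant, 40-60% ammonium sulfate fraction dialysed (some runs further Sephadex G-150 purified). Incubation in potassium phosphate pH 7.9 with N-methyltryptamine and S-[methyl-14C]adenosylmethionine, test compound in water or 5% DMSO, 37 °C. Stopped with borate pH 10; 14C-DMT extracted into isoamyl alcohol.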

Chain of Indolethylamine N-methyltransferase (Oryctolagus cuniculus, UniProt O97972) (O97972 whole entry): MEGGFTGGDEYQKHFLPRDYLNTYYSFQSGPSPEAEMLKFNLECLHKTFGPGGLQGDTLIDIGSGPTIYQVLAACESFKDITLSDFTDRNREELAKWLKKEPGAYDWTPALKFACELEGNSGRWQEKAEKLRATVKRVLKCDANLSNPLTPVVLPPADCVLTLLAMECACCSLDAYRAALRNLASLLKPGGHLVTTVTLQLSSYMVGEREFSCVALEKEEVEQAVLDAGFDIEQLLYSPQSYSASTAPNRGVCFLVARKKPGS

Compound	IC50 [µM]
C1CCC2=NCCCN2CC1	8
CC(C)CN1CCCC1=N	19.4
C1CN=C2CCCN2C1	1.67
C1CCN2CCCC2=NC1	74.8
CC1CCC2=NCCCN21 (stereo not drawn)	13.2
C(=C1/CCC2=NCCCN21)/c1ccccc1	37.1
C=C1CN=C2CCCN2C1	43.3
ClC1CCCN2CCN=C12 (stereo not drawn)	52.2
CC1(C)CC2=NCCN2C1	54.2
C1CCC2(CC1)CCC1=NCCN12	141
c1ccc(C2CC3=NCCN3C2)cc1 (stereo not drawn)	> 330
c1ccc(C2(c3ccccc3)CC3=NCCN3C2)cc1	> 330
c1cn2c(n1)CCC2	83.1
c1ccc2c(c1)CN1CCN=C21	> 330
c1ccc2c(c1)CC1C2CC2=NCCN21 (stereo not drawn)	16.4
C1CN2C(=N1)C1CC3CC(C1)CC2C3	> 330
C1CN2CCOCC2=N1	13.8
CC1CN2CCN=C2CS1 (stereo not drawn)	30.3
C1=CN2CCN=C2CS1	18
CC1=CSCC2=NCCN12	45.4
c1ccc2c(c1)SCC1=NCCN12	> 330
CCCN1CCSC1=N	9.9
C#CCN1CCSC1=N	13.8
Cn1cc(C(F)(F)F)sc1=N	> 88.6
CN1CCOC1=N	40

Compound	IC50 [µM]
C/N=C1\CCCN1	27.1
N=C1CCCN1C1CC1	67
CCOC(CN1CCCC1=N)OCC	> 106
N=C1CCCN1CCc1ccccc1	3720
CN1CCC/C1=N\CC(F)(F)F	> 92.6
C/N=C1\CCCN1C	31.2
CN1CCC/C1=N\C1CC1	> 10.3
C/N=C1\CSC=CN1C	9.8
N=c1ccccn1CC(F)(F)F	> 9.7
Cn1cccc/c1=N\CC(F)(F)F	> 9.2
Cn1cccc/c1=N\CCO	> 8.9
Cn1cccc/c1=N\C1CC1	> 10.1
Cn1cccc(C#N)c1=N	179
Cn1cc(F)ccc1=N	69.8
C/N=c1\cccc(F)n1C	74
C/N=c1\cccc(NC)n1C	13.1
CCOc1cccc(=N)n1C	> 10.3
Cn1ccncc1=N	> 5260
N#CCn1ccc(=N)cc1	> 148
C[n+]1ccccc1CC#N	> 11.7
Cc1cc(=N)sn1C	19.6
C[N+]1=C2CCCN2CCC1	38.7
N=C1SCCN1Cc1ccncc1	> 6.9
NC1=NCCC1	33.6

Now from value to compound:

IC50 [µM]	Compound
0.7	C1CCN2CCCN=C2C1
7	CC1CC2=NCCCN2C1 (stereo not drawn)
0.04	C1CC2=NCCN2C1
3.8	CC1CC2=NCCN2C1 (stereo not drawn)
9.3	CC1CCC2=NCCN21 (stereo not drawn)
0.17	C1CCN2CCN=C2C1
0.5	C1CN2CCSCC2=N1.O=C(O)/C=C/C(=O)O
3.6	[O-][S+]1CCN2CCN=C2C1 (stereo not drawn)
0.8	CN1CCSC1=N.I
8.1	C/N=C1\SCCN1C
0.2	CCN1CCSC1=N
7.7	C/N=C1/NCCS1
7.1	C=CCN1CCSC1=N
1.5	CNN1CCSC1=N
7.9	CC1CN(C)C(=N)S1 (stereo not drawn)
2	Cn1ccsc1=N

IC50 [µM]	Compound
6.9	C/N=c1\ccsn1C
5.2	C/N=c1\cnsn1C
1.5	CN1CCCC1=N
1.6	CCN1CCCC1=N
6.3	CN1CCSCC1=N
2	CN1CCCSC1=N
1.8	CCN1CCCSC1=N
3	CN1C=CSCC1=N
2	CN1C=CCSC1=N
1.6	Cn1ccccc1=N
1.58	C=CCn1ccccc1=N
2.8	Cc1ccn(C)c(=N)c1
5.3	Cn1c(F)cccc1=N
6.2	Cn1c(N)cccc1=N
0.9	CN1CCC=CC1=N
6.2	Cn1ccc(=N)cc1
